In ChEMBL document CHEMBL3808369, “Identification of Cyproheptadine as an Inhibitor of SET Domain Containing Lysine Methyltransferase 7/9 (Set7/9) That Regulates Estrogen-Dependent Transcription” (J Med Chem, 2016):
Calls of active or inactive are those of the source. No cut-off for these calls is given here.

Columns and labels:
MCF7 = test: Effect on ERalpha expression in human MCF7 cells at 10 to 100 uM after 48 hrs by immunoblotting analysis; assay type: functional, cell-based
Procedure, shortened: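 MCF7 cells were treated with various concentrations for 48 h. Lysates were made in RIPA buffer with protease inhibitors, separated by SDS-PAGE, transferred to PVDF and immunoblotted for ERα with a rabbit polyclonal antibody. Detection was by chemiluminescence.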

[1] = biological target: T1, Histone-lysine N-methyltransferase SETD7 (Homo sapiens) (UniProt Q8WTS6); test: Inhibition of Set7/9 (unknown origin) expressed in Escherichia coli BL21 (DE3) by fluorogenic assay
T1 sequence (whole entry): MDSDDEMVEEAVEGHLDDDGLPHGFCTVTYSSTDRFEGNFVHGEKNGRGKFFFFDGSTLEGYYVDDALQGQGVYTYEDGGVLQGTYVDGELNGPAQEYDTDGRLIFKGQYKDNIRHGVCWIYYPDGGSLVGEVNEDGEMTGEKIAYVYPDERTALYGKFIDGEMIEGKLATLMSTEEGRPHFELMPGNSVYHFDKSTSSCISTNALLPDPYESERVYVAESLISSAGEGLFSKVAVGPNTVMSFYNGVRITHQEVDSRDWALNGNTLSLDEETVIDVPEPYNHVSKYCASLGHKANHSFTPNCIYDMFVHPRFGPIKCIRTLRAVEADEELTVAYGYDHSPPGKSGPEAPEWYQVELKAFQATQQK

[2] = biological target: T2, Histone-lysine N-methyltransferase SETD7 (Homo sapiens, UniProt Q8WTS6); test: Inhibition of recombinant Set7/9 (unknown origin) expressed in Escherichia coli BL21 (DE3) using biotinylated histone H3-derived peptide/SAM as substrate by alphaLISA
T2 sequence (Q8WTS6 whole entry): T1 sequence (whole entry)

[3] = biological target: T1, Histone-lysine N-methyltransferase SETD7 (Homo sapiens); test: Inhibition of Set7/9 in human MCF7 cells assessed as suppression of beta-estradiol-induced ERE promoter activation at 3 to 10 uM preincubated for 18 hrs followed by beta-estradiol addition measured after 24 hrs by luciferase reporter gene assay; assay type: cell-based
Procedure, shortened: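 MCF7 cells were switched to estrogen-free medium (phenol red-free RPMI, 10% charcoal-stripped FBS) for 3 days, then transfected with pGL4-3×ERE-TA2 and hRuc-TK. After 6 h, compound was added. After 18 h more, cells received ± 10 nM β-estradiol for 24 h. Dual-luciferase readout: firefly normalized to Renilla, given as fold over unstimulated cells. Four independent assays, SD.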

[4] = biological target: T1, Histone-lysine N-methyltransferase SETD7 (Homo sapiens); test: Inhibition of Set7/9 in human MCF7 cells assessed as suppression of beta-estradiol-induced pS2 mRNA expression at 3 to 10 uM preincubated for 18 hrs followed by beta-estradiol addition measured after 24 hrs by RT-PCR analysis; assay type: cell-based; conditions: in the assay text read “preincubated for 24 hrs” for “preincubated for 18 hrs”
Procedure, shortened: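 MCF7 cells in estrogen-free medium were treated with compound for 24 h, then with 10 nM β-estradiol plus compound for a further 24 h. pS2 and GAPDH mRNA levels were measured by semiquantitative RT-PCR.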

| inhibition [1] | IC50 [2] [µM] | inhibition [3] | inhibition [4] | SMILES | Activity (MCF7) |
| --- | --- | --- | --- | --- | --- |
| inactive | – | – | – | O=C(c1ccc(F)cc1)C1CCN(CCn2c(=O)[nH]c3ccccc3c2=O)CC1 | inactive |
| – | > 100 | – | – | CC(=O)N1CCC(=C2c3ccccc3C=Cc3ccccc32)CC1 | – |
| – | – | Active | Active | CC/C(=C(\c1ccccc1)c1ccc(OCCN(C)C)cc1)c1ccccc1 | – |
| inactive | – | – | – | Cc1ccc(/C(=C\CN2CCCC2)c2ccccn2)cc1 | inactive |
